Bioassay records (PubChem)
Most compounds without a hit are left out; they make up all but 2.4% or so of the library.
PREPL inh – inhibits the human prolyl oligopeptidase-like enzyme | AID 2751 | recombinant PREPL, fluorescence polarization activity-based probe | inhibition, % at 5.96 µM | Q4J6C6 | actives 0.68% (n = 320,000);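 further: 0% = enzyme with DMSO and 100% = wells lacking enzyme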
Target sequence (Q4J6C6 whole entry, looked up): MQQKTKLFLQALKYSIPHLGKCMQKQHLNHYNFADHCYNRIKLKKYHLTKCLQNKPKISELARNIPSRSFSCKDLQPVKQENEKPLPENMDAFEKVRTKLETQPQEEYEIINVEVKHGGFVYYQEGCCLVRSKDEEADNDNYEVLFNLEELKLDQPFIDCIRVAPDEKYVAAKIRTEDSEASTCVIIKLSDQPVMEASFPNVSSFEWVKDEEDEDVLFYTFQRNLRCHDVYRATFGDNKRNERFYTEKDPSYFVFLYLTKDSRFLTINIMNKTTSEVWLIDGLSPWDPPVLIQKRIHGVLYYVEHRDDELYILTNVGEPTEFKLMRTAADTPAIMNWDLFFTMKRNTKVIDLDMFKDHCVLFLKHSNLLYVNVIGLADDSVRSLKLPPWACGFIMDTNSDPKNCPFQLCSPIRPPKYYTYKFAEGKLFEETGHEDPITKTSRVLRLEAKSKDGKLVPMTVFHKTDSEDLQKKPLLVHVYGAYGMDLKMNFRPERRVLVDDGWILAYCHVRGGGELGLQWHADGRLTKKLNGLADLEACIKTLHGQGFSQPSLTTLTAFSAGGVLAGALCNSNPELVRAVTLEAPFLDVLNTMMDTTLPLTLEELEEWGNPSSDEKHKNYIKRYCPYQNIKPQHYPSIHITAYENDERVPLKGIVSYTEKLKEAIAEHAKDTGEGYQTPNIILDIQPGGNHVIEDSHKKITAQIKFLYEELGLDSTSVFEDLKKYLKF
HNF4A DNA FP – change in binding of human HNF4 alpha to DNA; P41235; HNF4a-FITC DNA binding, fluorescence polarization, 1 h; activity change, % at 10 µM; actives 0.3% (n = 360,000); in the data active means activity change above about 30%, passing the limit was not always enough
Neddylation inh – cullin neddylation inhibition | P61081+Q13564 | TR-FRET cullin neddylation, biochemical | inhibition, % at 25 µM | actives 0.58% (n = 360,000); in the data active means inhibition above about 36%
Tb MetRS inh – blocks T. brucei methionyl-tRNA synthetase activity | purified T. brucei MetRS, ATP depletion, Kinase-Glo luminescence | inhibition, % at 11.9 µM | actives 0.4% (n = 360,000);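 active means inhibition above a per-plate cutoff of the control wells' mean inhibition plus 3 SD, cut at about 5.5% in these data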;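 further: 0% = DMSO wells median and 100% = median of wells with control inhibitor compound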
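Material – parasite MetRS enzyme · Medium – HEPES-MgCl2-KCl buffer plus DTT, spermine, BSA, pyrophosphatase · Reagent – ATP, methionine and E. coli bulk tRNA substrates · Times – 15 min enzyme-compound preincubation, 2 h reaction, 10 min detection, 25 °C · Measured by – luminescence of leftover ATP · Evaluation – percent inhibition relative to median high and low control wells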
Rpn11 inh – inhibitors of human proteasome Rpn11; actives 0.59% (n = 360,000); inhibition, % at 20 µM; human 26S proteasome, Ub4-pepOG fluorescence polarization; 20S core pre-blocked with epoxomicin; O00487; AID 588493;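 active means inhibition at 20 µM, scaled to each plate's controls, above about 33%, limit read from the data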
CSN inh – blocks human CSN-mediated cullin deneddylation. Q92905. Purified CSN, SCF-Nedd8-OG deneddylation, fluorescence polarization. inhibition, % at 12.5 µM. actives 0.38% (n = 360,000). AID 651999;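 active means pattern-corrected inhibition above about 35%, with an unprinted fluorescence ratio check between 0.5 and 1.5, limit read from the data, passing the limit was not always enough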;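 further: 0% = enzyme with substrate and 100% = substrate without enzyme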
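Assay system: Purified human Csn5 enzyme expressed in HEK293T cells | Amount: Enzyme 0.24 nM | Measured by: Fluorescence polarization readout | Medium: Tris/NaCl/DTT buffer, pH 7.5 | Compound dosing: One concentration, 12.5 µM, 0.25% DMSO | Times: 90 min incubation of compound, enzyme and substrate at room temperature | Control set: no-enzyme wells high, enzyme-with-substrate wells low | Read-out: % inhibition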
PREPL confirm – confirmation of human PREPL enzyme inhibitors | shares compounds with PREPL inh | recombinant PREPL, fluorescence polarization activity probe | inhibition, % at 5.96 µM | actives 67% (n = 2,000) | AID 2803;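 further: 0% = protein with DMSO and 100% = wells lacking protein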
* hit, by the source's call; . = not tested or not shown. Unless noted, no stated cut-off is given here; in the data, active means inhibition above about 43%; inactive means the rest.

SMILES	PREPL inh	HNF4A DNA FP	Neddylation inh	Tb MetRS inh	Rpn11 inh	CSN inh	PREPL confirm
CC12CCC(=O)N1C(C(=O)N1CCN(c3ccc([N+](=O)[O-])cc3)CC1)CS2 (centres undefined)	46.7*	1.1	-38.5	-0.2	-4.8	3.6	30.9
CC1(C(=O)NCc2ccccc2)CCC(=O)N1CCOc1ccccc1 (centres undefined)	.	-1.9	1.8	-1.1	-1.4	0.8	.
CCn1c(C)nc2cc(C(=O)N/N=C/c3cccc(O)c3O)ccc21	44.6*	1.5	-25.7	1.0	-2.9	-6.5	39.3
CCN(CC)c1ccc(C=C2C(=O)OC(C)(C(C)(C)C)OC2=O)cc1 (centres undefined)	-26.6	4.9	-2.5	-0.8	.	18.7	.
COCCCn1c(SCCc2ccccc2)nc2cc(OC)c(OC)cc2c1=N	46.3*	-1.2	-6.0	-0.6	-0.7	-0.4	42.3
CCC(=O)c1ccc(OCC(=O)Nc2ccc(N3CCOCC3)cc2N2CCOCC2)cc1	6.0	-2.7	-2.2	-0.2	-16.4	-1.0	.
Cc1ccc(S(=O)(=O)Nc2ccccc2N2CCOCC2)cc1	10.9	0.8	0.6	0.1	10.3	5.4	.
CC(C)(C)NC(=O)CSC(=Nc1cccc(F)c1)NC#N	64.3*	23.3	3.2	-0.1	39.8	25.8	3.3
COc1ccc(-c2c(C)oc3c(CN4CCCCC4C)c(O)ccc3c2=O)cc1 (centres undefined)	-4.9	4.4	.	0.1	-9.6	-1.1	.
CCOc1ccccc1O[C@H](c1ccccc1)[C@H]1CNCCO1	43.9*	1.1	3.9	-0.7	-6.3	-4.6	42.7
CC(C)COC(=O)N(C)C[C@H]1OCc2cnnn2CCCC(=O)N([C@@H](C)CO)C[C@H]1C	.	-1.3	-2.3	0.1	-17.8	-0.1	.
COc1ccc(NC(=O)N(CCN2CCCC2)Cc2cc3cc(OC)c(OC)cc3[nH]c2=O)cc1	58.3*	3.5	11.1	0.0	8.3	0.2	17.9
Cc1cc(-c2nnc(SCC(=O)Nc3ccc(C)c(C)c3)n2N)n[nH]1	-6.2	-5.0	-9.3	-0.6	-4.0	1.4	.
Nc1c(N(CCC2=CCCCC2)C(=O)c2ccccc2F)c(=O)[nH]c(=O)n1Cc1ccccc1	68.5*	0.8	-14.6	-0.1	12.1	6.7	15.4
CCC[C@@H](CN1CCC[C@H]1CN1C(N)=NC[C@@H]1Cc1ccccc1)N1C[C@@H]([C@H](C)CC)N(CCc2ccc(Cl)c(Cl)c2)C1=N	43.4*	4.6	-20.2	-0.3	-26.8	0.6	30.7
O=C1C=C(c2ccccc2)CC(c2cccs2)C1n1cnc([N+](=O)[O-])c1 (centres undefined)	48.0*	2.5	-25.0	-0.8	-4.9	5.9	44.7*
COC(=O)c1ccc(COC(=O)[C@@H]2CC(O)CN2S(=O)(=O)c2ccccc2[N+](=O)[O-])cc1 (some centres undefined)	3.9	4.2	-11.7	-0.4	3.5	-9.4	.
O[C@@H]1C[C@H](c2ccccc2)N(CC2CCCCC2)C[C@H]1n1cc(C2CC2)nn1	.	-11.4	1.6	-1.3	1.6	1.9	.
CN(C)CCCN(C(=O)/C=C/c1cccs1)c1nc2ccc(F)cc2s1	-11.8	5.3	5.1	-0.6	7.4	11.2	.
COc1ccc(CCNC(=O)CSCC(=O)Nc2cc(S(C)(=O)=O)ccc2Cl)cc1	16.9	-2.5	-23.1	0.6	2.3	-5.3	.
CC[C@@H](C)[C@@H]1CN([C@@H](C)CN2CCC[C@H]2CN2C(N)=NC[C@H]2CC(C)C)C(=N)N1CCc1ccc(Cl)c(Cl)c1	52.8*	-1.1	-24.2	-0.2	-7.8	5.4	41.4
O=C1NC(=O)c2cc(Br)cc3cccc1c23	10.6	-0.1	-27.9	0.3	0.7	-9.8	.
Cc1ccccc1OCCC(=O)Nc1ccc(N2CCOCC2)cc1N1CCOCC1	43.3*	1.0	9.0	-0.4	-4.2	-2.9	43.0
COc1cc(/C=C2/SC(=S)N(CC(=O)O)C2=O)ccc1OC(=O)c1cccs1	58.5*	12.9	-24.7	0.4	5.9	7.0	62.1*
CC(C)N1CCN(c2ccc(OC[C@H]3CO[C@](Cn4cncn4)(c4ccc(Cl)cc4Cl)O3)cc2)CC1	56.7*	3.8	-7.9	-0.4	-6.8	-4.0	46.5*
SMILES	PREPL inh	HNF4A DNA FP	Neddylation inh	Tb MetRS inh	Rpn11 inh	CSN inh	PREPL confirm
Cc1nc(C(F)(F)F)ccc1C(=O)N1CCC1(C)C(=O)NS(=O)(=O)c1ccc(C(C)(C)C)cc1 (centres undefined)	.	-7.8	0.6	-0.4	-4.0	1.9	.
COc1ccc2c(c1)CCc1cc(C(=O)N3CCN(c4ccc(N5CCOCC5)nn4)CC3)sc1-2	52.8*	1.4	.	0.5	9.5	1.3	55.8*
O=C(NCc1ccccn1)Nc1cccc(Cl)c1Cl	-3.3	-2.8	0.8	-0.6	10.0	-1.0	.
O=c1oc(-c2ccc(O)c(O)c2)cc2cccc(O)c12	66.8*	-5.7	.	-1.0	-3.6	11.6	37.8
CN(C)c1ccc(CN(C(=O)/C=C/c2ccccc2Cl)C2CCS(=O)(=O)C2)cc1 (centres undefined)	49.9*	-3.1	-3.0	0.5	3.9	-3.2	48.5*
CC(=O)Oc1ccc(C(=O)Nc2ccc(S(=O)(=O)NCC3CCCO3)cc2)cc1 (centres undefined)	-8.4	3.4	-0.7	-0.3	0.8	1.8	.
COc1ccc(CN2C(=O)CCC2(C)c2nnnn2-c2ccc3c(c2)OCCO3)cc1OC (centres undefined)	.	-0.6	-1.0	-1.1	.	-2.2	.
CCCCCCCCCCCCCCCC[N+](C)(C)CCN(Cc1ccc(OC)cc1)c1ncccn1	60.1*	26.5	7.3	-1.3	77.1*	23.1	63.3*
CC(=O)c1ccc(OCc2cc(C(=O)N(C)CC3COc4ccccc4O3)no2)cc1 (centres undefined)	.	2.1	3.3	-0.2	0.1	-3.0	.
Cc1ccc(C)c(S(=O)(=O)N2CCN(C(=O)CCCc3c[nH]c4ccccc34)CC2)c1	47.1*	3.7	8.5	-0.2	0.3	-1.8	34.8
COc1cc(/C=C(\NC(C)=O)C(=O)NC(C)(C)C)ccc1OC(C)=O	-2.7	2.6	-1.0	-0.5	6.1	-5.0	.
CCNc1c2c3c(cccc3n(C)c1=O)C(=O)c1ccccc1-2	69.2*	.	.	.	.	.	54.3*
COc1cccc(OCc2cc(C(=O)N3CCN(C(C)=O)CC3)no2)c1	17.2	-8.3	0.2	-0.2	7.1	0.7	.
O=C(CN1CCN(c2ccccn2)CC1)Nc1cc(C(F)(F)F)ccc1Cl	46.9*	-1.9	2.4	-1.1	3.6	3.8	30.5
CCC(=O)c1ccc2c(c1)N(CCCN(C)C)c1ccccc1S2	63.8*	3.6	-2.1	0.2	-16.8	-6.2	55.2*
